Experimental data reported in ChEMBL document CHEMBL1629467, “Design and synthesis of novel tetrahydro-2H-Pyrano[3,2-c]pyridazin-3(6H)-one derivatives as potential anticancer agents” (Eur J Med Chem, 2010).

Columns and labels:
SK-BR-3 [1] = assay: Growth inhibition of human SK-BR-3 cells after 48 hrs by sulforhodamine B assay; assay type: functional, cell-based; conditions: SK-BR-3, 48 h
Method in brief: (§1)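 Cells were grown in RPMI-1640 with 10% FBS, penicillin, streptomycin and amphotericin B at 37 °C in 5% CO2, then treated for 48 h in triplicate wells. They were fixed with cold 50% TCA for 1 h at 4 °C, stained with 0.4% SRB in 1% acetic acid for 10 min at RT, and dissolved in 10 mM Tris (pH 10.5) before reading A570. Percent inhibition was calculated against untreated cells after blank subtraction. IC50 is the concentration giving a 50% reduction in net protein increase, reported as mean ± SEM from ≥3 independent runs.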

SK-N-SH [2] = assay: Growth inhibition of human SK-N-SH cells after 48 hrs by sulforhodamine B assay; assay type: functional, cell-based; method in brief: as §1
HCT-116 = assay: Growth inhibition of human HCT116 cells after 48 hrs by sulforhodamine B assay; assay type: functional, cell-based; conditions: HCT-116, 48 h; method in brief: as §1
A549 = assay: Growth inhibition of human A549 cells after 48 hrs by sulforhodamine B assay; assay type: functional, cell-based; conditions: A549, 48 h; method in brief: as §1
DU-145 = assay: Growth inhibition of human DU145 cells after 48 hrs by sulforhodamine B assay; assay type: functional, cell-based; conditions: DU-145, 48 h; method in brief: as §1
SK-BR-3 [3] = assay: Selectivity ratio of IC50 for human SK-BR-3 cells to IC50 for human A549 cells; assay type: functional
[4] = Growth inhibition of human MCF10A cells after 48 hrs by sulforhodamine B assay; assay type: cell-based; conditions: MCF-10A; method in brief: as §1
SK-BR-3 [5] = assay: Selectivity ratio of IC50 for human SK-BR-3 cells to IC50 for human HCT116 cells; assay type: functional
SK-N-SH [6] = assay: Selectivity ratio of IC50 for human SK-BR-3 cells to IC50 for human SK-N-SH cells; assay type: functional
SK-BR-3 [7] = assay: Selectivity ratio of IC50 for human SK-BR-3 cells to IC50 for human DU145 cells; assay type: functional
[8] = Cytotoxicity against human MCF10A cells at 3 uM after 72 hrs by MTT assay; assay type: cell-based; conditions: mcf-10a
Method in brief: (§2)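 Cells were plated in 96-well plates with medium and treated after 24 h with five test concentrations, each in triplicate, for 72 h. They were then washed with PBS, and fresh medium plus MTT (stock 3 mg/mL in PBS) was added for 4 h at 37 °C. Formazan was dissolved in DMSO for 30 min, absorbance was read, and the data were converted to % cell viability.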

[9] = Cytotoxicity against human MCF10A cells at 10 uM after 72 hrs by MTT assay; assay type: cell-based; conditions: mcf-10a; method in brief: as §2
SK-BR-3 [10] = assay: Selectivity for human SK-BR-3 cells over human MCF10A cells
[11] = Cytotoxicity against human MCF10A cells at 0.3 uM after 72 hrs by MTT assay; assay type: cell-based; conditions: mcf-10a; method in brief: as §2
[12] = Cytotoxicity against human MCF10A cells at 1 uM after 72 hrs by MTT assay; assay type: cell-based; conditions: mcf-10a; method in brief: as §2
[13] = Cytotoxicity against human MCF10A cells at 0.1 uM after 72 hrs by MTT assay; assay type: cell-based; conditions: mcf-10a; method in brief: as §2

IC50 (SK-BR-3 [1])	IC50 (SK-N-SH [2])	IC50 (HCT-116)	IC50 (A549)	IC50 (DU-145)	Compound	Selectivity ratio (SK-BR-3 [3])	IC50 [4]	Selectivity ratio (SK-BR-3 [5])	Selectivity ratio (SK-N-SH [6])	Selectivity ratio (SK-BR-3 [7])	Activity [8]	Activity [9]	Ratio (SK-BR-3 [10])	Selectivity ratio (SK-BR-3 [10])	Activity [11]	Activity [12]	Activity [13]
28.7 µM	31.7 µM	35.7 µM	25.5 µM	24.2 µM	CO[C@@H]1CC=C2NN(c3ccc(Cl)cc3)C(=O)C[C@]2(C)O1	–	–	–	–	–	–	–	–	–	–	–	–
29.7 µM	25.3 µM	28.7 µM	21.5 µM	23.2 µM	CO[C@@H]1CC=C2NN(c3ccc(C)cc3)C(=O)C[C@]2(C)O1	–	–	–	–	–	–	–	–	–	–	–	–
5.7 µM	23.7 µM	24.3 µM	6.15 µM	22.2 µM	COc1cc(OC)cc(N2NC3=CC[C@@H](OC)O[C@@]3(C)CC2=O)c1	5	–	–	–	–	–	–	–	–	–	–	–
4.1 µM	19.5 µM	18.3 µM	3.92 µM	14.4 µM	CO[C@@H]1CC=C2NN(c3cc4ccccc4[nH]3)C(=O)C[C@]2(C)O1	5	–	–	–	–	–	–	–	–	–	–	–
18.8 µM	20.2 µM	19.4 µM	17.5 µM	21.3 µM	CO[C@@H]1CC=C2NN(c3cc(Cl)cc(Cl)c3)C(=O)C[C@]2(C)O1	–	–	–	–	–	–	–	–	–	–	–	–
15.2 µM	19 µM	17.1 µM	14.3 µM	16.4 µM	CO[C@@H]1CC=C2NN(c3cccnc3)C(=O)C[C@]2(C)O1	–	–	–	–	–	–	–	–	–	–	–	–
3.4 µM	16.6 µM	15.1 µM	4.1 µM	17.1 µM	CO[C@@H]1CC=C2NN(c3cncnc3)C(=O)C[C@]2(C)O1	5	–	–	–	–	–	–	–	–	–	–	–
1.2 µM	19.5 µM	18.1 µM	17.2 µM	18.3 µM	COc1cc(OC)cc(N2NC3=CC[C@@H](OC)O[C@@]3(c3ccccc3)CC2=O)c1	–	–	–	–	–	–	–	–	–	–	–	–
17.6 µM	17.4 µM	16.2 µM	14.1 µM	16.1 µM	CO[C@@H]1CC=C2NN(c3cc(F)cc(Cl)c3)C(=O)C[C@]2(c2ccccc2)O1	–	–	–	–	–	–	–	–	–	–	–	–
9.2 µM	11.1 µM	10.5 µM	8.11 µM	11.2 µM	CO[C@@H]1CC=C2NN(c3ccc(C)cc3)C(=O)C[C@]2(c2ccccc2)O1	–	–	–	–	–	–	–	–	–	–	–	–
8.4 µM	10.4 µM	11.3 µM	7.1 µM	10.1 µM	COc1ccc(N2NC3=CC[C@@H](OC)O[C@@]3(c3ccccc3)CC2=O)cc1	–	–	–	–	–	–	–	–	–	–	–	–
5.3 µM	8.2 µM	9.13 µM	5.2 µM	7.33 µM	CO[C@@H]1CC=C2NN(c3cncnc3)C(=O)C[C@]2(c2ccccc2)O1	–	–	–	–	–	–	–	–	–	–	–	–
0.53 µM	9.1 µM	8.2 µM	8.67 µM	7.9 µM	CO[C@@H]1CC=C2NN(c3cc4ccccc4[nH]3)C(=O)C[C@]2(c2ccccc2)O1	20	> 38 µM	20	20	20	–	–	–	–	–	–	–
5.5 µM	8.3 µM	9.1 µM	7.5 µM	7.6 µM	CO[C@@H]1CC=C2NN(c3cc(Cl)cc(Cl)c3)C(=O)C[C@]2(c2ccncc2)O1	–	–	–	–	–	–	–	–	–	–	–	–
6.2 µM	8.1 µM	7.4 µM	5.9 µM	7.1 µM	CO[C@@H]1CC=C2NN(c3ccc(C)cc3)C(=O)C[C@]2(c2ccncc2)O1	–	–	–	–	–	–	–	–	–	–	–	–
0.21 µM	6.4 µM	6.5 µM	6.22 µM	5.9 µM	COc1cc(OC)cc(N2NC3=CC[C@@H](OC)O[C@@]3(c3ccncc3)CC2=O)c1	30	> 51 µM	30	30	30	Non-toxic	Non-toxic	290	290	Non-toxic	Non-toxic	Non-toxic
0.15 µM	3.9 µM	4.35 µM	4.05 µM	4.1 µM	CO[C@@H]1CC=C2NN(c3cc4ccccc4[nH]3)C(=O)C[C@]2(c2ccncc2)O1	30	> 55 µM	30	30	30	Non-toxic	Non-toxic	290	290	Non-toxic	Non-toxic	Non-toxic
